95 molecules from ChEMBL document CHEMBL4513216, “Probing the Open Global Health Chemical Diversity Library for Multistage-Active Starting Points for Next-Generation Antimalarials” (ACS Infect Dis, 2020) can be followed below.

This series in a line: Toxicity liver stage against HepG2, at 10uM. Conditions: human, HepG2-A16-CD81EGFP cells; read-out: INHIBITION
Format: cell-based. Details: test concentration 10 uM, cell line HepG2-A16-CD81EGFP. The procedure, abridged:
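Uninfected HepG2-A16-CD81EGFP cells, 3 × 10^3 per well, 1536-well, plated on prespotted compound at 10 μM final, parasite-free screening media added to match infected plates; puromycin 10 μM positive, DMSO 0.5% negative; run in parallel with 48 h PbLuc assay at 37 °C, 5% CO2; viability by CellTiter-Glo luminescence, normalized to controls.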
For the molecule `Cc1cc(C)n(CCCN(C)C(=O)[C@H]2CCCO2)n1`, the cytotoxicity at 10 µM is -13.2%. With `Cc1ccc(C(O)CN(C)Cc2cnn(C)c2)cc1C` (stereo not given) the figure was -5.37%. `Cc1cc(NCc2noc(C(C)C)n2)nc(-c2ccccc2)n1`: the cytotoxicity at 10 µM came to 11%.

On to `COc1ccc(N(CCC(N)=O)C(=O)CSc2ccc(Cl)cc2)cc1`, for which the cytotoxicity at 10 µM was -4.37%. As for `CN(CC(=O)N1CCCCC1c1nccs1)C1CC1` (stereo not given), the cytotoxicity at 10 µM is 10.2%. Consider `Cc1cc(C)nc(N2CCC(C(=O)Nc3ncc[nH]3)CC2)n1`, for which the cytotoxicity at 10 µM was found to be 4.47%. In the case of `COc1cc(CSc2nnc(N)n2C2CC2)ccc1SC`, the cytotoxicity at 10 µM was -6.09%.

For `CCc1ncc2c(n1)CN(CC(=O)Nc1ccc(Cl)cn1)CC2`, the cytotoxicity at 10 µM was determined as 1.47%. For the molecule `O=C(CCSc1ccccc1F)NCc1cccnc1`, the cytotoxicity at 10 µM was -4.48%. `Cn1cncc1CNC1CC2(CCN(S(C)(=O)=O)CC2)c2ccccc21` (stereo not given): the cytotoxicity at 10 µM was found to be 1.55%. Take `Cn1c(N)nnc1SC1CCCN(c2ccccc2F)C1=O` (stereo not given): the cytotoxicity at 10 µM was -7.29%. With `Cc1c(Br)cccc1C(=O)NC(C)CN1CCCC1=O` (stereo not given), the cytotoxicity at 10 µM is -1.58%. Next, `CNC(=O)Cc1ccc(NC(=O)NCc2nc(C)sc2C)cc1`: -4.36%; `CCc1ccc(S(=O)(=O)NCCC(O)c2ccoc2)s1` (stereo not given): -10.9%; `CN1CCC(c2cccc(CCC(=O)NCC(N)=O)n2)CC1`: -20.1%.

`CN(C)C(=O)CNC(=O)c1nc(C2CC2)n(-c2ccccc2Cl)n1`: the cytotoxicity at 10 µM is -2.03%.

`CCN(CCNC(=O)c1cccnc1OCCOC)C1CC1`: the cytotoxicity at 10 µM was -0.966%.

For the molecule `CN(C)C(=O)CN1CCO[C@H]2CN(c3ccccn3)C[C@H]21`, the cytotoxicity at 10 µM came to 8.16%. With `O=C(CC1CC1)N1CCCn2nnc(CNc3ncccn3)c2C1`, the cytotoxicity at 10 µM is -0.802%.

Consider `CC(=O)N1CCN(c2cc(C3CN(C)CCO3)nc(C)n2)CC1` (stereo not given), for which the cytotoxicity at 10 µM was determined as 1.05%. With `Cn1nc(-c2ccc(F)cc2)cc1C(=O)NCCn1ccnc1` the figure was 3.68%.

As to `N#Cc1cccc(SCCS(N)(=O)=O)c1`, the cytotoxicity at 10 µM was -2.53%. Regarding `CN(C)c1cc(CNC(=O)CC2CCCCC2)ccn1`, the cytotoxicity at 10 µM turned out to be 9.24%. `COCCO[C@H]1COCCN(C2CCN(C)CC2)C1`: the cytotoxicity at 10 µM stood at 3.08%.

With `Cc1nc(C2CCN(C(=O)COC(C)C)CC2)cc(N2CCOCC2)n1`, the cytotoxicity at 10 µM is -8.8%. As for `COCCN1C(=O)CC[C@@H]2[C@H]1CCN2C(=O)N(C)C`, the cytotoxicity at 10 µM worked out at 10.7%. In the case of `CC1(C)CN(C(=O)CC2CCS(=O)(=O)CC2)C[C@]1(C)O`, the cytotoxicity at 10 µM was 5.91%. As for `CN(C)Cc1cc(C2CCN(C(=O)C3CC34CCC4)CC2)nn1C` (stereo not given), the cytotoxicity at 10 µM was -15%. Next, `CC(C)N(C)C(=O)C1CSCN1S(=O)(=O)c1cc(Cl)ccc1Cl` (stereo not given): -1.57%. Next, `CCOc1ncccc1CNC(=O)NC1CCOc2ccccc21` (stereo not given): -9.65%; `CN(C)C(=O)N1CC[C@]2(O)CCN(C(=O)c3ccc(C#N)nc3)C[C@@H]2C1`: -51%; `Cc1ccc(NC(=O)c2ccc(N3CCCCC3)nn2)c(Cl)c1`: -10.7%. As for `Cc1nccc([C@@H]2C[C@@H]3CCN(Cc4c(C)noc4C)C[C@H]3O2)n1`, the cytotoxicity at 10 µM was -76.9%. `CC1Oc2c(cccc2C(=O)N2CCCCCC2)NC1=O` (stereo not given): the cytotoxicity at 10 µM was -6.81%. With `COCCn1cnc2ccc(NC(=O)C3CC3)cc2c1=O` the figure was -7.89%; with `O=C1COc2ccc(S(=O)(=O)NCc3ccccc3)c3c2N1CCC3`, -7.48%. Turning to `COCCCn1cnnc1CNc1cc(C)nc2ccnn12`, the cytotoxicity at 10 µM is -7.79%.

For the molecule `CC(C)Cc1ncc2c(n1)CN(c1nc(N(C)C)nc3c1CCCC3)C2`, the cytotoxicity at 10 µM is 2.27%.

As to `NC(=O)c1ccc(NC(=O)Cn2cc(I)cn2)cc1`, the cytotoxicity at 10 µM was 8.49%. With `CCSc1nc(N)c(NC(=O)c2ccc(OC)c(OC)c2)c(=O)[nH]1` the figure was -6.24%.

Consider `Cc1cc(C(=O)N2CCN(Cc3ccco3)C(CCO)C2)cc(=O)[nH]1` (stereo not given), for which the cytotoxicity at 10 µM was -1.5%. As for `CC(C)c1nnc2n1CCN(Cc1cc(Cl)c3c(c1)OCO3)C2`, the cytotoxicity at 10 µM was determined as 0.0723%. Take `Cc1cccc(-c2noc(CN3CCOCC3C)n2)c1` (stereo not given): the cytotoxicity at 10 µM is -11.9%. Regarding `CCCc1n[nH]c(C2CN(C(=O)CCCn3ccnc3)CCO2)n1` (stereo not given), the cytotoxicity at 10 µM is -5.39%. `c1coc(-c2nnc(CN3CCCC(CN4CCCCCC4)C3)o2)c1` (stereo not given): the cytotoxicity at 10 µM is -10.5%.

For the molecule `CCCC(NC(=O)c1occc1C)c1nnn[nH]1` (stereo not given), the cytotoxicity at 10 µM is -9.36%. On to `CC(C)[C@@H]1CN(C(=O)c2ccsc2)C[C@H]1C(=O)O`, for which the cytotoxicity at 10 µM was found to be 12.8%. For the molecule `CC(C)(C)C(O)CN1CCN(Cc2nccn2CC(F)(F)F)CC1` (stereo not given), the cytotoxicity at 10 µM was determined as 4.77%.

Turning to `CC(NC(=O)c1cc(=O)n(C)c(=O)n1C)c1ccccc1-n1cccn1` (stereo not given), the cytotoxicity at 10 µM is -9.47%. For `CCC1=N[C@@]2(CC[C@@H]3CN(Cc4ccccc4F)C[C@@H]32)C(=O)N1`, the cytotoxicity at 10 µM is -1.22%.

As to `CC(C)c1noc(CCC(=O)NCC(c2ccco2)N2CCCC2)n1` (stereo not given), the cytotoxicity at 10 µM is -9.71%. With `COc1cccc(CNCC2CCN(CC(C)O)CC2)c1OC` (stereo not given) the figure was -0.191%; with `CN1C(=O)CCC12CCN(c1ccc(C#N)cn1)CC2`, -109%; with `CNC(=O)c1cccc(NC(=O)NC(C)CCc2cccn2C)c1C` (stereo not given), -1.39%. For the molecule `CCCC(=O)N(CCCN1CCOCC1)c1nc2c(Cl)cccc2s1`, the cytotoxicity at 10 µM is -12.8%. As to `Cc1nnc2n1CCN(CCS(=O)(=O)c1ccc(Cl)cc1)C2`, the cytotoxicity at 10 µM was -4.53%. For `Cc1nccc(N2C[C@@H](CN3CCCC3)[C@@H](CO)C2)n1`, the cytotoxicity at 10 µM is -3%. Turning to `Cc1nc(CN(C)C2CCN(Cc3ccno3)C2)no1` (stereo not given), the cytotoxicity at 10 µM amounted to 2.07%.

Consider `CCOc1ccc(Cl)c(C(=O)N2CCN(CC(O)CC)CC2)n1` (stereo not given), for which the cytotoxicity at 10 µM was -4.85%.

Turning to `CC(CNC(=O)c1cnc[nH]1)Oc1ccc(Cl)cc1` (stereo not given), the cytotoxicity at 10 µM was -7.09%. Consider `CN(C)C(=O)CN1C[C@H]2CCN(c3ncccn3)CC[C@H]2S1(=O)=O`, for which the cytotoxicity at 10 µM is 0.466%.

Consider `CC(C)NC(=O)[C@@H]1C[C@@H](N)CN1C(=O)c1cc2c([nH]c1=O)CCCC2`, for which the cytotoxicity at 10 µM was -0.869%. `Fc1ccccc1-c1cc(N2[C@@H]3CC[C@H]2CNC3)n2nccc2n1`: the cytotoxicity at 10 µM worked out at 23.1%.

With `CC(C)CCN1CCc2c(C(=O)N(C)Cc3ccccn3)nn(C)c2C1`, the cytotoxicity at 10 µM was -0.449%. Consider `COc1ccc(CN2CCOCC3(CCN(C4CCOCC4)C3)C2)cc1` (stereo not given), for which the cytotoxicity at 10 µM is 0.466%. Regarding `CN(C)C(=O)N1CC2(CCN(CC3CC3)CC2)c2cc(F)ccc21`, the cytotoxicity at 10 µM is -1.54%. As for `Cc1ccc(CN2CC(O)CN(C(=O)OCC(C)C)CC2=O)cc1` (stereo not given), the cytotoxicity at 10 µM is -3.09%. Turning to `CN(C)CC(=O)N1CCCC2(CCC(=O)N(CCc3c[nH]cn3)C2)C1` (stereo not given), the cytotoxicity at 10 µM is -8.77%.

In the case of `Cc1oncc1NS(=O)(=O)c1c[nH]c2ncccc12`, the cytotoxicity at 10 µM is -7.49%.

As to `CC(=O)N1CCOC2(CCCN(C(=O)c3ccc(Cl)cc3)C2)C1` (stereo not given), the cytotoxicity at 10 µM is -66.6%. Next, `O=C(CCC(=O)c1ccccc1)NC1(C(=O)NCC2CC2)CCCC1`: 2.26%; `O=C(Nc1ccc(CCN2CCC(O)CC2)cc1)C1CCCCC1`: -17.7%; `C[C@H](NS(C)(=O)=O)C(=O)NCc1cc(-c2ccco2)n(CC(F)(F)F)n1`: -13%. Regarding `CNC(=O)[C@H]1C[C@@H]2CN(C(=O)c3cscn3)C[C@@H]2N1S(C)(=O)=O`, the cytotoxicity at 10 µM is -5.17%. Turning to `CC(=O)NCCCC(=O)N1CCC(Sc2cccc(C)c2)CC1`, the cytotoxicity at 10 µM stood at 2.06%. For the molecule `CC(=O)N1CC[C@@]2(O)CCCC[C@H]2[C@@H]1c1ccccc1`, the cytotoxicity at 10 µM amounted to 2.41%.

For the molecule `CC1CN(C(=O)NCCc2nc(C(C)C)no2)CCO1` (stereo not given), the cytotoxicity at 10 µM was -0.745%.

Turning to `COc1ncccc1CNC(=O)c1cccnc1O`, the cytotoxicity at 10 µM was -4.02%.

As to `CNc1cc2c(nn1)CCN(C(=O)c1ccc3c(c1)OCO3)C2`, the cytotoxicity at 10 µM was 6.85%. On to `CN(C)CCCN(C)C1CCN(c2cccc(-c3cscn3)c2)CC1`, for which the cytotoxicity at 10 µM is -5%. With `COc1ccc2c(c1)CN(C)C(=O)CCN2CC(O)C(F)(F)F` (stereo not given) the figure was -6.84%; with `Cn1ncc2c1NC(=O)CC2c1ccc(F)cc1` (stereo not given), 4.63%. For the molecule `O=C(NCCN1CCOCC1)c1nc(-c2ccc3[nH]ccc3c2)no1`, the cytotoxicity at 10 µM is -7.53%.

Regarding `Cc1ccc(-c2nc(CN(Cc3ccco3)C3CCS(=O)(=O)C3)cs2)o1` (stereo not given), the cytotoxicity at 10 µM came out at 10.3%. For the molecule `CCn1ncnc1C(C)Nc1cc(C)c2ccc(SC)cc2n1` (stereo not given), the cytotoxicity at 10 µM was -0.995%. Next, `CC(C)(C)c1nc(CN2CCN(C(=O)c3cnccn3)CC2)cs1`: -5.92%. On to `CC(C)OCc1noc(C2CCCOC2)n1` (stereo not given), for which the cytotoxicity at 10 µM amounted to 5.31%.

In the case of `Cc1ncc(CN2CCOC(CN(C)c3cccnn3)C2)s1` (stereo not given), the cytotoxicity at 10 µM is 2.86%.

For `CCc1sc(-c2nnc(CNC(C)Cn3cccn3)o2)cc1C` (stereo not given), the cytotoxicity at 10 µM came out at 0.749%. For `Cc1nc(N2CCC(CN3CCCC3)CC2)c2cnn(C)c2n1`, the cytotoxicity at 10 µM is 8.39%. Take `Cn1cc(CN2CCCn3cnc(CN4CCCC4=O)c3C2)cn1`: the cytotoxicity at 10 µM was -1.39%.

On to `O=C(c1cccnc1)N1C[C@H]2CN(Cc3cccc(F)c3)C(=O)[C@H]2C1`, for which the cytotoxicity at 10 µM was -78.9%. Turning to `O=S(=O)(c1ccccc1)N1CC[C@]2(C[C@@H](OCC3CC3)CO2)C1`, the cytotoxicity at 10 µM is -81.3%.

Regarding `COc1ccc(CC(=O)N(C)c2cccnc2N(C)C)c(Cl)c1`, the cytotoxicity at 10 µM turned out to be 5.71%. Turning to `O=C(c1ccoc1)N1C[C@@H]2OCCN(c3ncccn3)[C@@H]2C1`, the cytotoxicity at 10 µM amounted to 5.09%.
